Test results: ChEMBL document CHEMBL1122519, “Bispyridinamines: a new class of topical antimicrobial agents as inhibitors of dental plaque” (1984)

Key:
Streptococcus mutans [1] = assay: Compound is evaluated for the effect of saliva upon the antiplaque activity at 50% of saliva and at 0.1 percentage of compound; + = Slight plaque accumulation; format: functional, organism-based
Summary of the method: (§1)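 Hydroxylapatite plates were treated twice daily with 1-min exposures to aqueous compound (0.001–0.1%), air-dried and rinsed. They were then incubated anaerobically at 37 °C with S. mutans in sucrose medium for 48 h. The medium held 0, 5 or 50% pooled, centrifuged, filter-sterilised human saliva. Plaque and plate staining were scored visually after FD&C Red No. 3 dye. Staining was scored on plates run without organism.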

Streptococcus mutans [2] = assay: Compound is evaluated for the effect of saliva upon the antiplaque activity at 5% of saliva and at 0.01 percentage of compound; + = Slight plaque accumulation; format: functional, organism-based; summary of the method: as §1
Streptococcus mutans [3] = assay: Compound is evaluated for the effect of saliva upon the antiplaque activity at 50% of saliva and at 0.1 percentage of compound; - = No staining; format: functional, organism-based; summary of the method: as §1
Streptococcus mutans [4] = assay: Compound is evaluated for the effect of saliva upon the antiplaque activity at 0% of saliva and at 0.1 percentage of compound; - = No plaque accumulation; format: functional, organism-based; summary of the method: as §1
Streptococcus mutans [5] = assay: Compound is evaluated for the effect of saliva upon the antiplaque activity at 0% of saliva and at 0.01 percentage of compound; + = Slight staining; format: functional, organism-based; summary of the method: as §1
Streptococcus mutans [6] = assay: Compound is evaluated for the effect of saliva upon the antiplaque activity at 5% of saliva and at 0.005 percentage of compound; + = Slight plaque accumulation; format: functional, organism-based; summary of the method: as §1
Streptococcus mutans [7] = assay: Compound is evaluated for the effect of saliva upon the antiplaque activity at 50% of saliva and at 0.01 percentage of compound; + = Slight plaque accumulation; format: functional, organism-based; summary of the method: as §1
Streptococcus mutans [8] = assay: Compound is evaluated for the effect of saliva upon the antiplaque activity at 0% of saliva and at 0.01 percentage of compound; - = No plaque accumulation; format: functional, organism-based; summary of the method: as §1
Streptococcus mutans [9] = assay: Compound is evaluated for the effect of saliva upon the antiplaque activity at 0% of saliva and at 0.1 percentage of compound; - = No staining; format: functional, organism-based; summary of the method: as §1
Streptococcus mutans [10] = assay: Compound is evaluated for the inhibition of plaque-forming enzyme of Streptococcus mutans OMZ-61; format: functional
Summary of the method: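 S. mutans OMZ-61 was grown anaerobically at 37 °C for 24 h in glucose medium. The cell-free filtrate, adjusted to pH 5.5, served as the dextran/levan sucrase source. Reactions contained 3 μmol 14C-sucrose in citrate phosphate buffer pH 5.5 with 4% EtOH and ran 2 h at 37 °C. MeOH-insoluble polysaccharide was counted by scintillation. Compounds were tested at 50, 160 and 500 μg base/mL, with lower levels if needed, and I50 was read graphically.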

Streptococcus mutans [11] = assay: Compound is evaluated for the effect of saliva upon the antiplaque activity at 0% of saliva and at 0.005 percentage of compound; - = No plaque accumulation; format: functional, organism-based; summary of the method: as §1
Streptococcus mutans [12] = assay: Compound is evaluated for the effect of saliva upon the antiplaque activity at 0% of saliva and at 0.001 percentage of compound; - = No plaque accumulation; format: functional, organism-based; summary of the method: as §1
Streptococcus mutans [13] = assay: Compound is evaluated for the effect of saliva upon the antiplaque activity at 0% of saliva and at 0.005 percentage of compound; + = Slight staining; format: functional, organism-based; summary of the method: as §1
Streptococcus mutans [14] = assay: Compound is evaluated for the effect of saliva upon the antiplaque activity at 50% of saliva and at 0.005 percentage of compound; - = No staining; format: functional, organism-based; summary of the method: as §1
Streptococcus mutans [15] = assay: Compound is evaluated for the effect of saliva upon the antiplaque activity at 5% of saliva and at 0.01 percentage of compound; - = No staining; format: functional, organism-based; summary of the method: as §1
Streptococcus mutans [16] = assay: Compound is evaluated for the effect of saliva upon the staining potential at 0% of saliva and at 0.001 percentage of compound; - = No staining; format: functional, organism-based; summary of the method: as §1
Streptococcus mutans [17] = assay: Compound is evaluated for the effect of saliva upon the antiplaque activity at 50% of saliva and at 0.01 percentage of compound; - = No staining; format: functional, organism-based; summary of the method: as §1

CCCCCCCCCCCCCCCC[n+]1ccccc1.[Cl-]
Plaque accum (Streptococcus mutans [1]): No plaque accumulation
Plaque accum (Streptococcus mutans [2]): No plaque accumulation
Staining potential (Streptococcus mutans [3]): No staining
Plaque accum (Streptococcus mutans [4]): No plaque accumulation
Staining potential (Streptococcus mutans [5]): No staining
Plaque accum (Streptococcus mutans [6]): No plaque accumulation
Plaque accum (Streptococcus mutans [7]): No plaque accumulation
Plaque accum (Streptococcus mutans [8]): No plaque accumulation
Staining potential (Streptococcus mutans [9]): No staining
I50 (Streptococcus mutans [10]): 95 (ug of base) ml-1
Plaque accum (Streptococcus mutans [11]): No plaque accumulation
Plaque accum (Streptococcus mutans [12]): No plaque accumulation
Staining potential (Streptococcus mutans [13]): No staining
Staining potential (Streptococcus mutans [14]): No staining
Staining potential (Streptococcus mutans [15]): No staining
Staining potential (Streptococcus mutans [16]): No staining
Staining potential (Streptococcus mutans [17]): No staining
